Measured values reported in PubChem BioAssay.
Records with an inconclusive call do not appear.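 Rule for the calls, unless noted: active = viability increase at or above a cutoff of the median across tested compounds plus 3 SD (cut at about 8.5% in these data, passing the limit was not always enough); inconclusive = some gains above the cutoff, reason not given; inactive = the rest.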

Tests used:
[1] = S. cerevisiae growth inhibition in permissive medium (OD615), pilot counter-assay for S. cerevisiae lifespan shortening project, permissive growth control (AID 705;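 active = growth inhibition above 25% in both replicates, a cutoff set 3 SD above the mean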); conditions: OD615, 24 h, at 10 µM, active compounds read high
How it was run: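 System: engineered DeaD yeast; Medium: permissive raffinose/galactose medium; Compound dosing: 10 µM single dose, 0.25% DMSO; Incubation: 4 h cell pre-growth, 24 h exposure at 30 °C; Technique: OD at 615 nm; Evaluation: growth inhibition from lowered OD615 after 24 h.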

[2] = S. cerevisiae growth inhibition in restrictive medium, OD615, pilot screen, restrictive growth control, yeast lifespan reduction project (AID 706;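 active = growth inhibition above a set limit, 3 SD over mean compound inhibition, in both replicates, cut at about 43% in these data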;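 note: modified DeaD lifespan yeast strain shifted to restrictive glucose medium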); conditions: OD615, 48 h, at 10 µM, active compounds read high
How it was run: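 Material: modified S. cerevisiae; buffer or medium: CSMM-D glucose medium; doses: one concentration, 10 µM final, 0.25% DMSO; incubation: 48 h compound exposure at 30 °C; detection: optical density at 615 nm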

[3] = doxorubicin toxicity protection in MRP-1 cells – H69AR cells, CellTiter-Glo, duplicate, MRP-1 activator project, pilot screen (AID 807); conditions: H69AR viability with doxorubicin, CellTiter-Glo luminescence; at 10 µM; active compounds read high;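 note: compound pretreatment 18-22 h then 72 h combined with doxorubicin; 0% = doxorubicin alone and 100% = vehicle without doxorubicin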
[4] = viability of HCT116 without oncogenic beta-catenin – human colon tumor cells, pilot screen (AID 823;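 active = cell viability at or below a set limit in both duplicate runs, the limit being the all-compound median minus 4 SD, cut at about 23% in these data, passing the limit was not always enough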;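 note: 0% = wells killed by 20 µM Hyamine and 100% = untreated DMSO cell wells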); conditions: HCT116 beta-catenin knockout viability, CellTiter-Glo, 60 h; at 10 µM; active compounds read low
[5] = viability of PTEN-null HCT116 cells – cell-based, HCT116 clonal line, CellTiter-Glo, pilot screen (AID 824;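 active = viability at or below 27.92% in each of two runs, the all-compound median minus 4 SD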;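 note: 0% = 20 µM Hyamine control and 100% = vehicle cell control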); conditions: HCT116 PTEN-deleted viability, 60 h, at 10 µM, active compounds read low
[6] = RAM pathway blockade in budding yeast – dse1pr::URA3 reporter, 5-FOA selection, pilot screen (AID 869;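 active = inhibition over a set limit, the all-compound mean plus 3 SD, in both replicate runs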;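 note: 0% = DMSO wells with no growth and 100% = 10 µM 1-NA-PP1 with full growth; RAM network block rescues cells from 5-FOA so hits raise OD615 growth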); conditions: S. cerevisiae dse1pr::URA3 5-FOA growth, OD615, 2 d; at 10 µM; active compounds read high; strain carries analog-sensitive mutant Cbk1 kinase
[7] = RAM signaling pathway blockade in yeast – S. cerevisiae, Pdr1DBD-CYC8 efflux-inhibited sensitized strain, primary screen (AID 1298;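 active = RAM network inhibition above 8.4% in each of two replicates, 3 SD over the compound average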;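 note: 0% = DMSO untreated cells without growth and 100% = 10 µM 1-NA-PP1 full growth; higher means more yeast growth rescued from 5-FOA killing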); conditions: S. cerevisiae cbk1-as DSE1-URA3 strain, 5-FOA growth OD615, 2 d; at 50 µM; active compounds read high

Cn1c(=O)[nH]c(=O)c2c1nc(CN1CCOCC1)n2Cc1ccc(F)cc1
inactive: growth inhibition [1] -6.42% | growth inhibition [2] -18.4% | viability increase [3] -3.24% | viability [4] 98.5% | viability [5] 93.4% | inhibition [6] 2.65% | RAM network inhibition [7] 2.15%

NC(=O)C1(S(=O)(=O)c2ccccc2)CCCCC1
inactive: growth inhibition [1] -0.22% | growth inhibition [2] -4.29% | viability increase [3] -1.06% | viability [4] 97.8% | viability [5] 96.7% | inhibition [6] 1.43% | RAM network inhibition [7] 4.97%

COc1ccccc1-c1cc(N)n(S(=O)(=O)c2ccc(F)c(C)c2)n1
inactive: growth inhibition [1] -9.16% | growth inhibition [2] -5.82% | viability increase [3] -3.08% | viability [4] 55% | viability [5] 64% | inhibition [6] 4.39% | RAM network inhibition [7] 3.97%

Cc1cccc(N2CCN(C(c3cccs3)c3nnnn3C(C)(C)C)CC2)c1C (stereo unspecified)
inactive: growth inhibition [1] -10.2% | growth inhibition [2] -9.96% | viability increase [3] -0.98% | viability [4] 55.5% | viability [5] 56.7% | inhibition [6] 0.97% | RAM network inhibition [7] 5.15%

COc1ccccc1N(CC(=O)Nc1ccccc1C(=O)NC(C)C)S(C)(=O)=O
inactive: growth inhibition [1] -3.27% | growth inhibition [2] -16.6% | viability increase [3] -0.99% | viability [4] 86.6% | viability [5] 77% | inhibition [6] 1.95% | RAM network inhibition [7] -0.28%

CCCSc1nc2c(c(=O)n1CC)SC(C)C2 (stereo unspecified)
inactive: growth inhibition [1] -2.71% | growth inhibition [2] -13% | viability increase [3] -2.02% | viability [4] 105% | viability [5] 88.5% | inhibition [6] 1.4% | RAM network inhibition [7] 2.48%

CCOc1ccc(C2CC(c3cccc(Cl)c3)n3nc(N)nc3N2)cc1 (stereo unspecified)
inactive: growth inhibition [1] 5.36% | growth inhibition [2] 7.05% | viability increase [3] -0.08% | viability [4] 92% | viability [5] 88.2% | inhibition [6] 1.14% | RAM network inhibition [7] 9.61%

CC1CCCC(C)N1c1nnc(N)s1 (stereo unspecified)
inactive: growth inhibition [1] 0.52% | growth inhibition [2] 30.8% | viability increase [3] -1.42% | viability [4] 104% | viability [5] 102% | inhibition [6] 0.385% | RAM network inhibition [7] 0.17%

CSc1nc2c(c(=O)n1-c1ccc(F)cc1)SCC2
inactive: growth inhibition [1] -9.67% | growth inhibition [2] -24.3% | viability increase [3] -1.07% | viability [4] 102% | viability [5] 93.7% | inhibition [6] 2.19% | RAM network inhibition [7] 4.08%

Cn1c2c(c3ccccc31)CC/C2=N\O
inactive: growth inhibition [1] 1.57% | growth inhibition [2] 18.9% | viability increase [3] -0.84% | viability [4] 100% | viability [5] 99% | inhibition [6] 1% | RAM network inhibition [7] 1.01%

CS(=O)(=O)N1CCN(c2nc(-c3ccc(F)cc3)cs2)CC1
inactive: growth inhibition [1] -4.7% | growth inhibition [2] 1.69% | viability increase [3] -0.68% | viability [4] 90.9% | viability [5] 88.8% | inhibition [6] 2.98% | RAM network inhibition [7] 3.11%

COCCn1c(CN(C)Cc2ccccc2)nc2c1c(=O)n(C)c(=O)n2C
inactive: growth inhibition [1] -5.71% | growth inhibition [2] 8.7% | viability increase [3] 0.55% | viability [4] 87.8% | viability [5] 91.5% | inhibition [6] 3.04% | RAM network inhibition [7] 1.53%

CCCSc1nnc(Cn2c(=O)sc3ccccc32)n1C
inactive: growth inhibition [1] -15.8% | growth inhibition [2] -38% | viability increase [3] -2.24% | viability [4] 94.3% | viability [5] 87.1% | inhibition [6] 0.415% | RAM network inhibition [7] -0.25%

Cc1nn(Cc2ccccc2)c(N)c1C#N
inactive: growth inhibition [1] -2.69% | growth inhibition [2] 1.22% | viability increase [3] 0.68% | viability [4] 107% | viability [5] 98.3% | inhibition [6] 1.58% | RAM network inhibition [7] 5.62%

COC(=O)c1ccc(NC(=O)CSc2nnc(-c3ccncc3)n2N)cc1
inactive: growth inhibition [1] -4.88% | growth inhibition [2] -14.8% | viability increase [3] -1.74% | viability [4] 95.7% | viability [5] 97.4% | inhibition [6] 0.805% | RAM network inhibition [7] 0.26%

CC(=O)NC(NC(C)=O)c1ccc(N(C)C)cc1
inactive: growth inhibition [1] 2.72% | growth inhibition [2] 16.3% | viability increase [3] -0.12% | viability [4] 100% | viability [5] 100% | inhibition [6] -0.22% | RAM network inhibition [7] -0.26%

CCOc1ccc(N(CC(=O)NCCSc2ccccn2)S(C)(=O)=O)cc1
inactive: growth inhibition [1] 0.64% | growth inhibition [2] 2.82% | viability increase [3] -3.63% | viability [4] 97.8% | viability [5] 95.3% | inhibition [6] 0.35% | RAM network inhibition [7] 3.38%

Cc1ccn2c(-c3csc(NCc4ccco4)n3)c(C)nc2c1
inactive: growth inhibition [1] -1.21% | growth inhibition [2] 2.84% | viability increase [3] -4.37% | viability [4] 66.6% | viability [5] 71.8% | inhibition [6] 3.51% | RAM network inhibition [7] 3.65%

COC(=O)C1=C(C)N(Cc2cccnc2)C(=O)C1
inactive: growth inhibition [1] -10.7% | growth inhibition [2] -8.8% | viability increase [3] -1.77% | viability [4] 98.7% | viability [5] 102% | inhibition [6] 2.84% | RAM network inhibition [7] 5.02%

Cc1nn(-c2ccccc2)c2sc(C(=O)OCN3C(=O)c4ccccc4C3=O)cc12
inactive: growth inhibition [1] -8.01% | growth inhibition [2] -6.25% | viability increase [3] -3.32% | viability [4] 83.6% | viability [5] 85.2% | inhibition [6] 2.55% | RAM network inhibition [7] 4.24%

CCN(CC)P1(=O)OC(c2cc(OC)c(OC)c(OC)c2)=Nc2c1c(C)nn2-c1ccccc1 (stereo unspecified)
inactive: growth inhibition [1] -7.12% | growth inhibition [2] -13.3% | viability increase [3] -2.38% | viability [4] 95.8% | viability [5] 92.8% | inhibition [6] 1.87% | RAM network inhibition [7] 2.4%

O=C(O)[C@@H](c1ccccc1)N1Cc2ccccc2C1=O
inactive: growth inhibition [1] 2.66% | growth inhibition [2] -13.5% | viability increase [3] -0.32% | viability [4] 104% | viability [5] 96.7% | inhibition [6] 1.13% | RAM network inhibition [7] 1.56%

O=C1c2ccccc2NC(c2ccccc2)N1c1ccc(O)cc1 (stereo unspecified)
inactive: growth inhibition [1] -0.23% | growth inhibition [2] 1.65% | viability increase [3] -3.15% | viability [4] 87.1% | viability [5] 90.8% | inhibition [6] 1.19% | RAM network inhibition [7] 1.89%
